ChEMBL document CHEMBL4354868, “6-Arylmethylidene Penicillin-Based Sulfone Inhibitors for Repurposing Antibiotic Efficiency in Priority Pathogens” (J Med Chem, 2020)
pKi: −log10 of the molar value. Values after ≈ are worked out from the molar mass of the structure shown. Active and inactive are the calls of the source. The rule behind the calls is not given here.

Key:
[1] = tested on: Acinetobacter baumannii ATCC 17978; test: Inhibition of Acinetobacter baumannii ATCC 17978 OXA-24/40 expressed in Escherichia coli BL21 assessed as ratio of Kinact/Ki using nitrocefin as substrate measured after 15 mins by spectrophotometry analysis
[2] = tested on: Acinetobacter baumannii ATCC 17978; test: (§1) Inhibition of OXA-24/40 in carbapenem-resistant Acinetobacter baumannii ATCC 17978 transfected with pET-RA-KmR plasmid encoding rifampicin and kanamycin resistance assessed as potentiation of imipenem-induced antibacterial activity by measuring imipenem MIC at 16 ug/mL in Mueller-Hinton broth by CLSI protocol based method (reference value: 64 ug/mL)
Summary of the method: (§2)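 MIC of the reporter antibiotic measured by CLSI broth microdilution in Mueller-Hinton II broth, with and without inhibitor at 16 µg mL-1. Reporters were ampicillin for class A (TEM-1, CTX-M-2), ceftazidime for class C (CMY-2, DHA-1) and imipenem for class D (OXA-23, OXA-24/40, OXA-48). MIC is the lowest concentration with no visible growth, mean of three independent replicates. Strains were grown in LB at 37 °C, with kanamycin or ampicillin at 50 mg L-1 where needed.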

[3] = molecular target: Beta-lactamase OXA-23 (Acinetobacter baumannii) (UniProt Q9L4P2); test: as §1, with “OXA-23” for “OXA-24/40”, “8” for “64”; summary of the method: as §2
[4] = molecular target: Beta-lactamase TEM-1 (Escherichia coli) (UniProt Q4GY26); test: (§3) Inhibition of TEM-1 in penicillin-resistant Escherichia coli TG1 transfected with pBGS18 plasmid encoding replication origin and kanamycin resistance assessed as potentiation of ampicillin-induced antibacterial activity by measuring ampicillin MIC at 16 ug/mL in Mueller-Hinton broth by CLSI protocol based method (Rvb > 1024 ug/mL); summary of the method: as §2
[5] = tested on: Acinetobacter baumannii ATCC 17978; test: Inhibition of carbapenem-resistant Acinetobacter baumannii ATCC 17978 OXA-24/40 expressed in Escherichia coli BL21 assessed as inactivation rate constant using nitrocefin as substrate measured after 15 mins by spectrophotometry analysis
Escherichia coli [6] = test: as §3, with “CTX-M2” for “TEM-1”, “beta-lactam-resistant” for “penicillin-resistant”; summary of the method: as §2
[7] = Inhibition of carbapenem-resistant Acinetobacter baumannii ATCC 17978 OXA-24/40 expressed in Escherichia coli BL21 using nitrocefin as substrate measured after 15 mins by spectrophotometry analysis
Escherichia coli [8] = test: (§4) Inhibition of CMY-2 in beta-lactam-resistant Escherichia coli TG1 transfected with pBGS18 plasmid encoding replication origin and kanamycin resistance assessed as potentiation of ceftazidime-induced antibacterial activity by measuring ceftazidime MIC at 16 ug/mL in Mueller-Hinton broth by CLSI protocol based method (reference value: 32 ug/mL); summary of the method: as §2
Klebsiella pneumoniae [9] = test: Inhibition of OXA-48 in beta-lactam-resistant Klebsiella pneumoniae assessed as potentiation of imipenem-induced antibacterial activity by measuring imipenem MIC at 16 ug/mL in Mueller-Hinton broth by CLSI protocol based method (reference value: 64 ug/mL); summary of the method: as §2
Escherichia coli [10] = test: as §4, with “DHA-1” for “CMY-2”; summary of the method: as §2
Klebsiella pneumoniae [11] = test: Binding affinity to OXA-48 in Klebsiella pneumoniae assessed as ezyme-compound adduct formation from loss of catechol group with increase in mass at 1:100 ezyme-compound ratio using nitrocefin as substrate at pH 7 and 25 degree C by MALDI-TOF MS analysis
Summary of the method: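 OXA-48 from K. pneumoniae incubated with ligand at 1:100 enzyme/inhibitor molar ratio in 50 mM Tris-HCl, 150 mM NaCl, 1 mM EDTA pH 7.0, 25 °C, 30 min; activity followed on aliquots by nitrocefin hydrolysis (482 nm) in phosphate/bicarbonate pH 7.4; samples then washed with 5 mM ammonium bicarbonate by ultrafiltration, freeze-dried, analysed by MALDI-TOF; triplicate.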

[12] = tested on: Acinetobacter baumannii ATCC 17978; test: Binding affinity to OXA-24/40 in carbapenem-resistant Acinetobacter baumannii ATCC 17978 assessed as ezyme-compound adduct formation from loss of catechol group with increase in mass at 1:100 ezyme-compound ratio using nitrocefin as substrate at pH 7 and 25 degree C by MALDI-TOF MS analysis
Summary of the method: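 OXA-24/40 (from a 0.9 mg mL-1 stock) was incubated with ligand at a 1:100 enzyme/inhibitor molar ratio in 50 mM Tris-HCl, 150 mM NaCl, 1 mM EDTA, pH 7.0, 25 °C, for 30 min. Activity was followed by nitrocefin hydrolysis at 482 nm. Samples were then washed and concentrated with 5 mM ammonium bicarbonate, freeze-dried, and analysed by MALDI-TOF for the covalent adduct mass shift, in triplicate.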

Acinetobacter baumannii = test: Antibacterial activity against wild type carbapenem-susceptible Acinetobacter baumannii ATCC 17978 in Mueller-Hinton broth by CLSI protocol based method; format: functional
Summary of the method: (§5)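 Broth microdilution MIC in Mueller-Hinton II broth following CLSI. Strains were grown in LB broth or on LB agar at 37 °C and stored at -80 °C in LB with 15% glycerol. MIC is the lowest concentration with no visible growth, given as the mean of three independent replicates.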

Klebsiella pneumoniae [13] = test: Antibacterial activity against wild type beta-lactam-resistant Klebsiella pneumoniae in Mueller-Hinton broth by CLSI protocol based method; format: functional; summary of the method: as §5
Escherichia coli [14] = test: as §3, with “CTX-M2” for “TEM-1”, “beta-lactam-resistant” for “penicillin-resistant”, “measuring fold reduction in” for “measuring”, “relative to ampicillin MIC alone” for “(Rvb > 1024 ug/mL)”; summary of the method: as §2
Escherichia coli [15] = test: Antibacterial activity against wild type Escherichia coli TG1 in Mueller-Hinton broth by CLSI protocol based method; format: functional; summary of the method: as §5
[16] = tested on: Acinetobacter baumannii ATCC 17978; test: Inhibition of carbapenem-resistant Acinetobacter baumannii ATCC 17978 OXA-24/40 expressed in Escherichia coli BL21 using nitrocefin as substrate measured after 15 mins by spectrophotometry analysis relative to parent compound
[17] = tested on: Acinetobacter baumannii ATCC 17978; test: Inhibition of carbapenem-resistant Acinetobacter baumannii ATCC 17978 OXA-24/40 expressed in Escherichia coli BL21 assessed as ratio of Kinact/Ki using nitrocefin as substrate measured after 15 mins by spectrophotometry analysis relative to parent compound
[18] = Drug metabolism assessed as centered band formation at 295 nm leading to conjugate imine intermediate formation at 25 degree C measured up to 2 mins for 15 mins in presence of sodium methoxide by UV-Vis spectroscopy
Summary of the method: (§6)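 Methanolysis followed after adding 1 equivalent NaOMe (1 M in MeOH) at 25 °C over 15 min; UV-Vis spectra scanned 600–200 nm, 2.0 nm bandwidth, 1 cm cell, collected at 0.5, 1.0, 1.5 and 2.0 min; mixture afterwards checked by HPLC-MS.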

[19] = Drug metabolism assessed as decrease in centered band formation at 253 nm leading to -indolizine skeleton formation at 25 degree C measured up to 2 mins for 15 mins in presence of sodium methoxide by UV-Vis spectroscopy; summary of the method: as §6
[20] = Drug metabolism assessed as decrease in centered band formation at 408 nm leading to -indolizine skeleton formation at 25 degree C measured up to 2 mins for 15 mins in presence of sodium methoxide by UV-Vis spectroscopy; summary of the method: as §6

For `C[C@]1(COC(=O)Cc2ccc(O)c(O)c2)[C@H](C(=O)O)N2C(=O)/C(=C/c3ccc(F)cn3)[C@H]2S1(=O)=O`, the Ratio [1] was 48900 M⁻¹ s⁻¹, the MIC [2] was 1 µg/mL and the MIC [3] was 1 µg/mL. For the same compound, the MIC [4] was 2 µg/mL, the Kinact [5] was 25 ms-1 and the MIC (Escherichia coli [6]) was 32 µg/mL. It also gave a pKi [7] of 6.31, an MIC (Escherichia coli [8]) of less than 0.25 µg/mL and an MIC (Klebsiella pneumoniae [9]) of 4 µg/mL. For the same compound, the MIC (Escherichia coli [10]) was less than 0.25 µg/mL, the Activity (Klebsiella pneumoniae [11]) was “Active” and the Activity [12] was “Active”.
`C[C@]1(COC(=O)Cc2ccc(O)c(O)c2)[C@H](C(=O)O)N2C(=O)/C(=C/c3nccc4ccsc34)[C@H]2S1(=O)=O` showed a Ratio [1] of 47600 M⁻¹ s⁻¹, an MIC [2] of 8 µg/mL and an MIC [3] of 2 µg/mL. It also gave an MIC [4] of 2 µg/mL, a Kinact [5] of 11 ms-1 and an MIC (Escherichia coli [6]) of 256 µg/mL. For the same compound, the pKi [7] was 6.61, the MIC (Escherichia coli [8]) was less than 0.25 µg/mL and the MIC (Klebsiella pneumoniae [9]) was 64 µg/mL. The MIC (Escherichia coli [10]) was less than 0.25 µg/mL, the Activity (Klebsiella pneumoniae [11]) was “Active” and the Activity [12] was “Active”.
Work on `COc1ccnc(/C=C2/C(=O)N3[C@@H](C(=O)O)[C@](C)(COC(=O)Cc4ccc(O)c(O)c4)S(=O)(=O)[C@H]23)c1OC` yielded a Ratio [1] of 83200 M⁻¹ s⁻¹, an MIC [2] of 8 µg/mL and an MIC [3] of 4 µg/mL. The MIC [4] was 2 µg/mL, the Kinact [5] was 24 ms-1 and the MIC (Escherichia coli [6]) was 256 µg/mL. It also gave a pKi [7] of 6.56, an MIC (Escherichia coli [8]) of less than 0.25 µg/mL and an MIC (Klebsiella pneumoniae [9]) of 64 µg/mL. The MIC (Escherichia coli [10]) was less than 0.25 µg/mL and the Activity (Klebsiella pneumoniae [11]) was “Active”.
Compound `C[C@@H](O)[C@H]1C(=O)N2C(C(=O)O)=C(SCCNC=N)C[C@H]12` [IMIPENEM ANHYDROUS] has an MIC (Acinetobacter baumannii) of 0.5 µg/mL (≈ 1.67 µM) and an MIC (Klebsiella pneumoniae [13]) of 0.5 µg/mL (≈ 1.67 µM).
`C[C@]1(COC(=O)Cc2ccc(O)c(O)c2)[C@H](C(=O)O)N2C(=O)/C(=C/c3ccccn3)[C@H]2S1(=O)=O` showed a Ratio [1] of 98200 M⁻¹ s⁻¹, an MIC [2] of 0.5 µg/mL and a Ratio (Escherichia coli [14]) of 64. For the same compound, the MIC [3] was 0.5 µg/mL, the MIC [4] was 2 µg/mL and the Kinact [5] was 22 ms-1. It also gave an MIC (Escherichia coli [6]) of 16 µg/mL, a pKi [7] of 6.63 and an MIC (Escherichia coli [8]) of less than 0.25 µg/mL. For the same compound, the MIC (Klebsiella pneumoniae [9]) was 4 µg/mL and the MIC (Escherichia coli [10]) was less than 0.25 µg/mL.
`NC(=O)[C@@H]1CC[C@@H]2CN1C(=O)N2OS(=O)(=O)[O-].[Na+]` [AVIBACTAM SODIUM] showed an MIC [2] of 16 µg/mL, an MIC [3] of 4 µg/mL and an MIC (Acinetobacter baumannii) of 0.5 µg/mL. It also gave an MIC (Klebsiella pneumoniae [13]) of 0.5 µg/mL and an MIC (Escherichia coli [15]) of 2 µg/mL.
`CC(C)(O/N=C(\C(=O)N[C@@H]1C(=O)N2C(C(=O)[O-])=C(C[n+]3ccccc3)CS[C@H]12)c1csc(N)n1)C(=O)O` [CEFTAZIDIME] gave an MIC (Escherichia coli [15]) of no more than 0.25 µg/mL.
With `C[C@]1(COC(=O)Cc2ccc(O)c(O)c2)[C@H](C(=O)O)N2C(=O)/C(=C/c3cc4ccccc4cn3)[C@H]2S1(=O)=O` the MIC [2] was 2 µg/mL, the MIC [3] was 2 µg/mL and the MIC [4] was 4 µg/mL. It also gave an MIC (Escherichia coli [6]) of 256 µg/mL, an MIC (Escherichia coli [8]) of 2 µg/mL and an MIC (Klebsiella pneumoniae [9]) of 8 µg/mL. The MIC (Escherichia coli [10]) was 2 µg/mL and the Activity (Klebsiella pneumoniae [11]) was “Active”.
With `O=C(NC1CCNCC1)[C@@H]1CC[C@@H]2CN1C(=O)N2OS(=O)(=O)O` the MIC [2] was 64 µg/mL, the Ratio (Escherichia coli [14]) was 64 and the MIC [3] was 8 µg/mL. It also gave an MIC [4] of 4 µg/mL, an MIC (Escherichia coli [6]) of 16 µg/mL and an MIC (Escherichia coli [8]) of less than 0.25 µg/mL. It also gave an MIC (Klebsiella pneumoniae [9]) of 8 µg/mL and an MIC (Escherichia coli [10]) of less than 0.25 µg/mL.
Work on `C[C@]1(COC(=O)Cc2ccc(O)c(O)c2)[C@H](C(=O)O)N2C(=O)/C(=C/c3cc(Br)ccn3)[C@H]2S1(=O)=O` yielded a Ratio [1] of 159000 M⁻¹ s⁻¹, an MIC [2] of 1 µg/mL and a Ratio (Escherichia coli [14]) of 64. It also gave an MIC [3] of 1 µg/mL, a Ratio Ki [16] of 2 and an MIC [4] of 2 µg/mL. For the same compound, the Ratio [17] was 1.6, the Drug metabolism [18] was “Metabolite detected” and the Kinact [5] was 22 ms-1. The MIC (Escherichia coli [6]) was 16 µg/mL, the pKi [7] was 6.85 and the MIC (Escherichia coli [8]) was less than 0.25 µg/mL. The Drug metabolism [19] was “Metabolite detected”, the MIC (Klebsiella pneumoniae [9]) was 4 µg/mL and the Drug metabolism [20] was “Metabolite detected”. The MIC (Escherichia coli [10]) was less than 0.25 µg/mL, the Activity (Klebsiella pneumoniae [11]) was “Active” and the Activity [12] was “Active”.
In the case of `Cn1cc(-c2ccnc(/C=C3/C(=O)N4[C@@H](C(=O)O)[C@](C)(COC(=O)Cc5ccc(O)c(O)c5)S(=O)(=O)[C@H]34)c2)cn1`, the Ratio [1] was 110000 M⁻¹ s⁻¹, the MIC [2] was 1 µg/mL and the Ratio (Escherichia coli [14]) was 64. It also gave an MIC [3] of 1 µg/mL, an MIC [4] of 2 µg/mL and a Kinact [5] of 24 ms-1. The MIC (Escherichia coli [6]) was 16 µg/mL, the pKi [7] was 6.66 and the MIC (Escherichia coli [8]) was less than 0.25 µg/mL. The MIC (Klebsiella pneumoniae [9]) was 8 µg/mL, the MIC (Escherichia coli [10]) was less than 0.25 µg/mL and the Activity (Klebsiella pneumoniae [11]) was “Active”.
